Here are results for 21 compounds from ChEMBL document CHEMBL1142350, “From rigid cyclic templates to conformationally stabilized acyclic scaffolds. Part I: the discovery of CCR3 antagonist development candidate BMS-639623 with picomolar inhibition potency against eosinophil chemotaxis” (Bioorg Med Chem Lett, 2008).

For data set [1], the target named is T1, C-C chemokine receptor type 3 (Homo sapiens, UniProt P51677).
T1 sequence (P51677 whole entry): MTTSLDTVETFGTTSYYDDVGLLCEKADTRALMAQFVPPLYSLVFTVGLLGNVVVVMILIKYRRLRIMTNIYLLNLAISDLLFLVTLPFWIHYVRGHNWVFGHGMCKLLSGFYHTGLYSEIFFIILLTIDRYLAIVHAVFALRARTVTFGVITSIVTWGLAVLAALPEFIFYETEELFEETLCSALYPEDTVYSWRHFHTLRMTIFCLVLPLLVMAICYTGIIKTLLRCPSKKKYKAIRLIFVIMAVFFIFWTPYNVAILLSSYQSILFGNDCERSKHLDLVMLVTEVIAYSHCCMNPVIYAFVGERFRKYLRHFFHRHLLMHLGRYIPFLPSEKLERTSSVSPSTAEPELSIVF
The experiment in a line: Displacement of [125I]eotaxin from human CCR3 receptor expressed in CHO cells. The class given is cell-based. A general note: Displacement assays read how much labelled ligand stays bound in the presence of the test substance.

The target in data set [2] is Cytochrome P450 2D6 (Homo sapiens, UniProt P10635).
The target in data set [3] is T2, C-C chemokine receptor type 3 (Homo sapiens) (UniProt P51677).
T2 sequence (whole entry): T1 sequence (P51677 whole entry)
The experiment in a line: Displacement of [125I]eotaxin from human CCR3 receptor expressed in CHO cells at 0.3 uM. The class given is cell-based.

Data set [4] is described as follows: Metabolic stability assessed as clearance in human liver microsomes. It is filed as ADME, Microsome. In general terms: Microsomes from liver hold many membrane-bound enzymes, among them those of drug oxidation.
Data set [5] can be described thus: Bioavailability in cynomolgus monkey at 10 mg/kg, po. The class given is ADME, organism-based, Macaca fascicularis. The conditions noted are these: in vivo.
Data set [6] is described as follows: Cmax in dog at 10 mg/kg, po. The class given is ADME, organism-based, Canis lupus familiaris. Further details: dose 10 mg/kg, route oral. The conditions noted are these: in vivo.
Data set [7] has as its system Cynomolgus monkey. The experiment in a line: Reduction of eosinophilia in Ascaris suum-challenged cynomolgus monkey at 5 mg/kg, po bid 2 hrs administered before pathogen challenge after 10 hrs. It is filed as functional, Macaca fascicularis. Further details: scale not given: the % may be the effect or the level left. An outline of the steps: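 Cross-over design in five cynomolgus monkeys given vehicle or compound orally at 5 mg/kg b.i.d., 2 h before and 10 h after Ascaris suum aerosol challenge. Bronchoalveolar lavage was done 24 h after challenge and eosinophils were counted. Trough plasma levels were measured.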

Data set [8] in a line: AUC in cynomolgus monkey at 10 mg/kg, po. The class given is ADME, organism-based, Macaca fascicularis. Details: dose 10 mg/kg, route oral. The conditions noted are these: plasma.
A short description of data set [9]: Cmax in mouse at 10 mg/kg, po. The class given is ADME, organism-based. Further details: dose 10 mg/kg, route oral. The conditions noted are these: in vivo.
A short description of data set [10]: AUC in chimpanzee at 2 mg/kg, po. The class given is ADME, organism-based, Pan troglodytes. Details: dose 2 mg/kg, route oral. The conditions noted are these: plasma.
A short description of data set [11]: Cmax in rat at 50 mg/kg, po. It is filed as ADME, organism-based. Details: dose 50 mg/kg, route oral. Particulars: in vivo.
The nature of data set [12]: AUC in dog at 10 mg/kg, po. Particulars: plasma. The class given is ADME, organism-based, Canis lupus familiaris. Details: dose 10 mg/kg, route oral.
Data set [13] is described as follows: Cmax in cynomolgus monkey at 10 mg/kg, po. The class given is ADME, organism-based, Macaca fascicularis. Further details: dose 10 mg/kg, route oral. Particulars: in vivo.
Data set [14] is described as follows: Bioavailability in mouse at 10 mg/kg, po. The class given is ADME, organism-based. Particulars: in vivo.
Data set [15] is described as follows: Cmax in chimpanzee at 2 mg/kg, po. It is filed as ADME, organism-based, Pan troglodytes. Further details: dose 2 mg/kg, route oral. Particulars: in vivo.
Data set [16] can be described thus: AUC in rat at 50 mg/kg, po. The class given is ADME, organism-based. Details: dose 50 mg/kg, route oral. The conditions noted are these: plasma.
Data set [17] deals with T1, C-C chemokine receptor type 3. The experiment in a line: Antagonist activity at human CCR3 receptor in human eosinophil assessed as inhibition of eotaxin-stimulated intracellular calcium flux. It is filed as functional, cell-based. In general terms: A change in cytosolic calcium serves as a functional read-out for many receptors and channels.
A short description of data set [18]: Bioavailability in rat at 50 mg/kg, po. Particulars: in vivo. It is filed as ADME, organism-based.
Data set [19] can be described thus: AUC in mouse at 10 mg/kg, po. It is filed as ADME, organism-based. Further details: dose 10 mg/kg, route oral. The conditions noted are these: plasma.
Data set [20] is described as follows: Bioavailability in chimpanzee at 2 mg/kg, po. It is filed as ADME, organism-based, Pan troglodytes. The conditions noted are these: in vivo.
Data set [21] is described as follows: Bioavailability in dog at 10 mg/kg, po. The class given is ADME, organism-based, Canis lupus familiaris. The conditions noted are these: in vivo.

Cytochrome P450 2D6, sequence (P10635 whole entry): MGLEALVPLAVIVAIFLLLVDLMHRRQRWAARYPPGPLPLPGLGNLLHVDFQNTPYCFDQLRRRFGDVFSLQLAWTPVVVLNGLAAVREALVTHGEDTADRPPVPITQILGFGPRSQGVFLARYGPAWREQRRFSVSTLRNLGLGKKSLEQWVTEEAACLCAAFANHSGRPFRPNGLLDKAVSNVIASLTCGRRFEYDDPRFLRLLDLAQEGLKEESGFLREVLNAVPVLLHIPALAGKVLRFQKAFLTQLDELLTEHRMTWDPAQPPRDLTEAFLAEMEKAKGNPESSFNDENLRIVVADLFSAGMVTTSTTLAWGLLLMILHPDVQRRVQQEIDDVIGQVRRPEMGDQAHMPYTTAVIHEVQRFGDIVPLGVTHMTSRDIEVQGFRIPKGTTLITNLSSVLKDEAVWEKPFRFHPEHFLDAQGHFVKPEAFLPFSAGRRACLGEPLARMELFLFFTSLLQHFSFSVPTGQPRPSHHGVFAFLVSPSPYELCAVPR

As to `CC(=O)c1cc(NC(=O)N[C@H](C)CCN2CCC[C@@H](Cc3ccc(F)cc3)C2)cc(-c2nnnn2C)c1`, the concentration for half-maximal inhibition (IC50) (commonly the concentration needed to halve the response being measured) in [1] was determined as 1.5 nM.
Still for that read-out and setting: with `CC(C)c1cc(NC(=O)N[C@H](C)CCN2CCC[C@@H](Cc3ccc(F)cc3)C2)cc(-c2nnnn2C)c1` the figure was 2.6 nM.
For `C[C@@H](CC(=O)N1CCC[C@@H](Cc2ccc(F)cc2)C1)NC(=O)Nc1cccc(-c2nnnn2C)c1`, the half-inhibitory concentration (IC50) in [2] is above 100000 nM. The compound also yielded an Activity in data set [3] of 37%.
In data set [1], `C[C@H](CCN1CCC[C@@H](Cc2ccc(F)cc2)C1)NC(=O)Nc1cc(-n2ccnn2)cc(-n2ccnn2)c1` had a half-maximal inhibitory concentration (IC50) of 2 nM.
In the case of `C[C@H](CC(=O)N1CCC[C@@H](Cc2ccc(F)cc2)C1)NC(=O)Nc1cccc(-c2nnnn2C)c1`, the IC50 is 4.2 nM in [1] and 4400 nM in data set [2].
Take `C[C@H](CCN1CCC[C@@H](Cc2ccc(F)cc2)C1)NC(=O)Nc1cc(-n2cccn2)cc(-n2cccn2)c1`: the IC50 in data set [1] is 1.7 nM; in data set [2], 3000 nM.
In turn, `CCc1cc(NC(=O)N[C@H](C)CCN2CCC[C@@H](Cc3ccc(F)cc3)C2)cc(-c2nnnn2C)c1` displayed a concentration for half-maximal inhibition (IC50) in data set [1] of 2 nM.
Same read-out and setting: with `C[C@@H](CCN1CCC[C@@H](Cc2ccc(F)cc2)C1)NC(=O)Nc1cccc(-c2nnnn2C)c1` the figure was 4 nM.
In data set [1], `C[C@H](CCN1CCC[C@@H](Cc2ccc(F)cc2)C1)NC(=O)Nc1cc(-c2nnnn2C)cc(C(C)(C)O)c1` displayed an IC50 of 0.7 nM. The CLhep predicted in data set [4] is 12 mL/min/kg.
For `CCc1cc(NC(=O)NCCCN2CCC[C@@H](Cc3ccc(F)cc3)C2)cc(-c2nnnn2C)c1`, the IC50 in data set [1] amounted to 1 nM.
Still for that read-out and setting: to `CCc1cc(NC(=O)N[C@H](C)[C@H](CN2CCC[C@@H](Cc3ccc(F)cc3)C2)N(C)C)cc(-c2nnnn2C)c1` belongs 0.5 nM.
The same measure, in the same setting: with `C[C@H](CCN1CCC[C@@H](Cc2ccc(F)cc2)C1)NC(=O)Nc1cccc(-c2nnnn2C)c1` the figure was 1.3 nM; with `CC(C)c1cc(NC(=O)NCCCN2CCC[C@@H](Cc3ccc(F)cc3)C2)cc(-c2nnnn2C)c1`, 2.6 nM.
For the compound `O=C(NCCCN1CCC[C@@H](Cc2ccc(F)cc2)C1)Nc1cc(-n2cccn2)cc(-n2cccn2)c1`, the IC50 was 1.6 nM in data set [1] and 2800 nM in data set [2].
As for `C[C@@H](NC(=O)Nc1cccc(-c2nnnn2C)c1)[C@@H](O)CN1CCC[C@@H](Cc2ccc(F)cc2)C1`, the bioavailability – broadly, the share of a dose that reaches the circulation, judged against a reference dose that is usually intravenous – in data set [5] amounted to 19%; in [14] it was 57%; in data set [18], 45%; in [20], 16%; in [21], 17%. Moreover, the Cmax (as a rule, the peak of the concentration-time curve) in data set [6] was determined as 926 nM; in [9], 1540 nM; in [11], 3170 nM; in [13] it was 561 nM; in data set [15], 173 nM. In addition, the IC50 came out at 2600 nM in [2] and 0.87 nM in [17]. The compound further returned an Activity in data set [7] of 82%. Besides, the AUC (commonly concentration integrated over time) in [8] amounted to 1.05 µM·h; in [10] it was 0.639 µM·h; in [12], 2.74 µM·h; in [16] it was 21.3 µM·h; in data set [19] it was 3.15 µM·h.
As for `CCC[C@H](CCN1CCC[C@@H](Cc2ccc(F)cc2)C1)NC(=O)Nc1cc(-c2nnnn2C)cc(C(C)(C)O)c1`, the figures for the 50% inhibitory concentration (IC50) in data set [1] and in data set [2] were 1.5 nM and 1000 nM, respectively. Moreover, the CLhep predicted in data set [4] is 17 mL/min/kg.
With `C[C@H](CCN1CCC[C@@H](Cc2ccc(F)cc2)C1)NC(=O)Nc1cc(Br)cc(-c2nnnn2C)c1`, the IC50 in [1] was found to be 1.7 nM.
Still for that read-out and setting: to `CC(=O)c1cc(NC(=O)N[C@@H](C)CCN2CCC[C@@H](Cc3ccc(F)cc3)C2)cc(C(C)=O)c1` belongs 5.8 nM; to `CC(=O)c1cc(NC(=O)N[C@H](C)CCN2CCC[C@@H](Cc3ccc(F)cc3)C2)cc(C(C)=O)c1`, 2.7 nM.
On the same count and under the same terms, to `Cc1cc(NC(=O)N[C@H](C)CCN2CCC[C@@H](Cc3ccc(F)cc3)C2)cc(-c2nnnn2C)c1` belongs 1.2 nM.
In the case of `CC[C@H](CCN1CCC[C@@H](Cc2ccc(F)cc2)C1)NC(=O)Nc1cc(-c2nnnn2C)cc(C(C)(C)O)c1`, the concentration for half-maximal inhibition (IC50) was 2.4 nM in data set [1] and 8200 nM in data set [2]. Further, the CLhep predicted in [4] was 15 mL/min/kg.
